{"source": "ChEMBL document CHEMBL4376851", "about": "(J Med Chem, 2020)", "key": {"[1]": {"biological_target": "T1, Aldo-keto reductase family 1 member B1 (Rattus norvegicus, UniProt P07943)", "test": "Inhibition of rat lens ALR2 using D,L-glyceraldehyde as substrate incubated for 1 min and measured up to 4 mins using H2O-dissolved compound by spectrophotometric analysis", "in_short": "(§1)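 ALR2 purified from lenses of male Wistar rats (8–9 weeks, 200–230 g); in vitro reduction of D,L-glyceraldehyde (5.0 mM) monitored. Solvent was water or 1% DMSO. Same enzyme batch throughout. IC50 is the mean of two measurements or mean ± SD of at least three.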"}, "[2]": {"organism": "Rattus norvegicus", "test": "Selectivity index, ratio of IC50 for rat kidney ALR1 using sodium D-glucuronate as substrate incubated for 1 min and measured up to 4 mins using H2O-dissolved compound to IC50 for rat lens ALR2 using D,L-glyceraldehyde as substrate incubated for 1 min and measured up to 4 mins using H2O-dissolved compound", "in_short": "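Selectivity factor computed as IC50(ALR1, rat kidney, D-glucuronate) divided by IC50(ALR2, rat lens, D,L-glyceraldehyde), both measured with compounds in water.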"}, "[3]": {"biological_target": "T1, Aldo-keto reductase family 1 member B1", "test": "Inhibition of rat lens ALR2 using D,L-glyceraldehyde as substrate incubated for 1 min and measured up to 4 mins using 1% DMSO-dissolved compound by spectrophotometric analysis", "in_short": "as §1"}, "[4]": {"test": "Inhibition of rat kidney ALR1 using sodium D-glucuronate as substrate incubated for 1 min and measured up to 4 mins using H2O-dissolved compound by spectrophotometric analysis", "in_short": "(§2)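 ALR1 purified from kidneys of male Wistar rats (8–9 weeks, 200–230 g); reduction of D-glucuronate monitored. Inhibitor dissolved in water. I (%) is inhibition at 100 μM inhibitor. Same enzyme batch throughout. Values are means of two measurements or mean ± SD of at least three.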"}, "[5]": {"test": "Antioxidant activity assessed as DPPH radical scavenging activity by measuring reduction in absorbance at 200 uM after 30 mins (reference value: 0.013 +/- 0.012)", "format": "functional", "in_short": "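Stable DPPH radical, 50 μM in ethanol, incubated without (blank) or with test compound at 200 μM; absorbance decline at 518 nm read after the initial 30-min interval. Mean ± SD of at least three measurements.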"}, "[6]": {"biological_target": "T2, Sorbitol dehydrogenase (Ovis aries) (UniProt P07846)", "T2 sequence (whole entry)": "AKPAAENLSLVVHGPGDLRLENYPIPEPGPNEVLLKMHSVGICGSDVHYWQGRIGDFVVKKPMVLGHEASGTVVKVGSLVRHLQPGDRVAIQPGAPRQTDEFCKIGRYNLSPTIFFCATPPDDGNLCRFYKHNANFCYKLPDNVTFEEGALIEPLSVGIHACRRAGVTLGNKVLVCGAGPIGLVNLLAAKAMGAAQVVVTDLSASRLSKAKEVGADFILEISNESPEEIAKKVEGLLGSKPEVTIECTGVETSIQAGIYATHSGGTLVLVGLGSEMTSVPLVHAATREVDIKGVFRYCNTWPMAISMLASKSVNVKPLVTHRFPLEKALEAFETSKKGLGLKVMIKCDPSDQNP", "test": "Inhibition of sheep liver sorbitol dehydrogenase at 100 uM using sorbitol as substrate measured for 4 mins in presence of NAD+ by spectrophotometric analysis relative to control"}, "[7]": {"biological_target": "Aldo-keto reductase family 1 member B1 (Rattus norvegicus) (UniProt P07943)", "test": "Inhibition of ALR2 in rat lens assessed as reduction in sorbitol accumulation preincubated for 30 mins followed by D-glucose addition and measured after 3 hrs by resazurin based fluorescence analysis", "in_short": "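Isolated eye lenses from female Wistar rats (9–10 weeks, 210–250 g) incubated with 50 mM glucose, alongside glucose-free and glucose-only controls. Inhibitor at 1, 10, 50 and 100 μM; lens sorbitol measured. Mean ± SEM of at least five independent incubations.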"}, "[8]": {"biological_target": "Aldo-keto reductase family 1 member B1 (Homo sapiens, UniProt P15121)", "test": "Inhibition of human AKR1B1 expressed in Escherichia coli using D,L-glyceraldehyde as substrate incubated for 1 min and measured up to 4 mins using by spectrophotometric analysis"}, "[9]": {"biological_target": "T1, Aldo-keto reductase family 1 member B1", "test": "Inhibition of rat lens ALR2 using 4-hydroxynonenal as substrate incubated for 1 min and measured up to 4 mins by spectrophotometric analysis", "in_short": "(§3)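 Rat lens ALR2 with methylglyoxal (0.5 mM), 4-hydroxynonenal (0.5 mM) or GS-HNE (1.0 mM). IC50 is mean ± SD of at least three measurements.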"}, "[10]": {"organism": "Homo sapiens", "test": "Selectivity index, ratio of IC50 for human AKR1B10 to IC50 for human AKR1B1 expressed in Escherichia coli", "in_short": "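Ratio of IC50s against recombinant human AKR1B10 and AKR1B1, each measured without DMSO as inhibition of DL-glyceraldehyde reduction. AKR1B10 used 5 mM substrate, 0.12 mM nicotinamide adenine dinucleotide phosphate cofactor and 10 μg/mL protein. AKR1B1 used the rat-lens ALR2 assay conditions at 5 μg/mL protein. IC50s are mean ± SD of at least three measurements.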"}, "[11]": {"biological_target": "T1, Aldo-keto reductase family 1 member B1", "test": "Inhibition of rat lens ALR2 using methylglyoxal as substrate incubated for 1 min and measured up to 4 mins by spectrophotometric analysis", "in_short": "as §3"}, "[12]": {"biological_target": "T1, Aldo-keto reductase family 1 member B1", "test": "Inhibition of rat lens ALR2 using 4-hydroxynonenal glutathione as substrate incubated for 1 min and measured up to 4 mins by spectrophotometric analysis", "in_short": "as §3"}, "[13]": {"biological_target": "Aldo-keto reductase family 1 member B10 (Homo sapiens, UniProt O60218)", "sequence (O60218 whole entry)": "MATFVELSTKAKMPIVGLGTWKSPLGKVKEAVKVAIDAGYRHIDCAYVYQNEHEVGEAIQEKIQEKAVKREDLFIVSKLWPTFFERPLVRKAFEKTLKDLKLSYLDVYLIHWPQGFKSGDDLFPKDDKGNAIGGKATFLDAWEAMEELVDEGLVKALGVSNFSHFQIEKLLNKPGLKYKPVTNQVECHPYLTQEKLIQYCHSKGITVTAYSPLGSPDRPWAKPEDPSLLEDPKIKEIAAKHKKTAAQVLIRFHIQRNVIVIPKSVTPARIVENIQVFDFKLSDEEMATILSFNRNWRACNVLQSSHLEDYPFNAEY", "test": "Inhibition of human AKR1B10 using D,L-glyceraldehyde as substrate incubated for 1 min and measured up to 4 mins using by spectrophotometric analysis", "in_short": "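Human recombinant AKR1B10 at 10 μg/mL protein with 5 mM DL-glyceraldehyde substrate and 0.12 mM NADPH cofactor. Run without DMSO. IC50 is mean ± SD of at least three measurements.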"}, "[14]": {"organism": "Rattus norvegicus", "test": "Inhibition of rat kidney ALR1 at 100 uM using sodium D-glucuronate as substrate incubated for 1 min and measured up to 4 mins using H2O-dissolved compound by spectrophotometric analysis relative to control", "in_short": "as §2"}}, "data": [{"smiles": "O=C(O)Cn1nc2c3ccccc3n(CC(=O)O)c2nc1=O", "values": [{"measurement": "IC50", "setting": "[1]", "result": 120, "unit": "nM"}, {"measurement": "Ratio IC50", "setting": "[2]", "result": 168}, {"measurement": "IC50", "setting": "[3]", "result": 233, "unit": "nM"}, {"measurement": "IC50", "setting": "[4]", "result": 20200, "unit": "nM"}]}, {"smiles": "O=C(O)Cn1c2ccccc2c2n[nH]c(=O)nc21", "values": [{"measurement": "Reduction in absorbance at 518 nm (DPPH)", "setting": "[5]", "result": 0.057}, {"measurement": "inhibition", "setting": "[6]", "result": 0.9, "unit": "%"}, {"measurement": "inhibition", "setting": "[7]", "result": "Dose-dependent effect"}, {"measurement": "IC50", "setting": "[1]", "result": 42, "unit": "nM"}, {"measurement": "IC50", "setting": "[8]", "result": 66, "unit": "nM"}, {"measurement": "IC50", "setting": "[9]", "result": 216, "unit": "nM"}, {"measurement": "Ratio IC50", "setting": "[2]", "result": "> 2380"}, {"measurement": "IC50", "setting": "[3]", "result": 51, "unit": "nM"}, {"measurement": "Ratio IC50", "setting": "[10]", "result": "> 850"}, {"measurement": "IC50", "setting": "[11]", "result": 40, "unit": "nM"}, {"measurement": "IC50", "setting": "[12]", "result": 292, "unit": "nM"}, {"measurement": "IC50", "setting": "[4]", "result": "> 100000", "unit": "nM"}, {"measurement": "IC50", "setting": "[13]", "result": 56200, "unit": "nM"}, {"measurement": "inhibition", "setting": "[14]", "result": 24, "unit": "%"}]}, {"smiles": "O=C(O)Cn1c2ccccc2c2nn(Cc3ccccc3)c(=O)nc21", "values": [{"measurement": "IC50", "setting": "[1]", "result": 434, "unit": "nM"}, {"measurement": "Ratio IC50", "setting": "[2]", "result": "> 230"}, {"measurement": "IC50", "setting": "[3]", "result": 787, "unit": "nM"}, {"measurement": "IC50", "setting": "[4]", "result": "> 100000", "unit": "nM"}, {"measurement": "inhibition", "setting": "[14]", "result": 37.8, "unit": "%"}]}, {"smiles": "O=C(O)Cn1c2ccccc2c2nnc(S)nc21", "values": [{"measurement": "Reduction in absorbance at 518 nm (DPPH)", "setting": "[5]", "result": 0.219}, {"measurement": "IC50", "setting": "[4]", "result": 35000, "unit": "nM"}]}, {"smiles": "COc1ccc2[nH]cc(CCNC(C)=O)c2c1", "values": [{"measurement": "Reduction in absorbance at 518 nm (DPPH)", "setting": "[5]", "result": 0.022}]}, {"smiles": "COCn1nc2c3ccccc3n(CC(=O)O)c2nc1=O", "values": [{"measurement": "Reduction in absorbance at 518 nm (DPPH)", "setting": "[5]", "result": 0.042}, {"measurement": "IC50", "setting": "[1]", "result": 85, "unit": "nM"}, {"measurement": "Ratio IC50", "setting": "[2]", "result": "> 1180"}, {"measurement": "IC50", "setting": "[3]", "result": 118, "unit": "nM"}, {"measurement": "IC50", "setting": "[4]", "result": "> 100000", "unit": "nM"}, {"measurement": "inhibition", "setting": "[14]", "result": 13.4, "unit": "%"}]}]}
